How the values were obtained:
[1] = molecular target: T1, 3-keto-steroid reductase/17-beta-hydroxysteroid dehydrogenase 7 (Homo sapiens) (UniProt P56937); assay: Inhibition of human 17beta-HSD7 expressed in HEK293 cells assessed as inhibition of reduction of [14C]dihydrotestosterone into [14C]5alpha-androstane-3beta,17beta-diol at 3 uM after 18 hrs; type: cell-based
T1 sequence (whole entry): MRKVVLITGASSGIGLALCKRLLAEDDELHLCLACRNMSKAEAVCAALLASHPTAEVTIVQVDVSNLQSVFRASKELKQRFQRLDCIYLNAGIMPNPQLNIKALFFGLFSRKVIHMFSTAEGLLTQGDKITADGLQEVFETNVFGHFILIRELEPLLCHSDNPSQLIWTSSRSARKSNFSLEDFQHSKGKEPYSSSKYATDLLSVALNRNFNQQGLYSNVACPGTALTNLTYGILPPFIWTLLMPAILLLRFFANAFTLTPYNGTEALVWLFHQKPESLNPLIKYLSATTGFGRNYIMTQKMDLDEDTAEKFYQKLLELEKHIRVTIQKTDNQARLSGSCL
Method in brief: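 Intact HEK-293 cells stably overexpressing h17β-HSD7 (pCMV-neo, G-418 selected) were plated at 500 000 cells/well in MEM with 10% fetal calf serum at 37 °C. Fresh medium received 15 000 cpm (~150 nM) [4-14C]-DHT plus ethanolic inhibitor, and cells were incubated 18 h. Steroids were extracted twice with diethyl ether. Assays were done in duplicate.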

[2] = molecular target: T1, 3-keto-steroid reductase/17-beta-hydroxysteroid dehydrogenase 7 (Homo sapiens); details: HEK293, at 0.3 µM
[3] = molecular target: T1, 3-keto-steroid reductase/17-beta-hydroxysteroid dehydrogenase 7 (Homo sapiens); details: HEK293, at 3 µM

SMILES	inhibition [1] [%]	inhibition [2] [%]	inhibition [3] [%]
CCCCCCCCCCN(C=O)C1CC[C@H]2[C@@H]3CC[C@H]4NC(=O)CC[C@]4(C)[C@H]3CC[C@]12C (stereo partly specified)	69		
C=CC[C@@]1(O)CC[C@H]2[C@@H]3CC[C@H]4N(C)C(=O)CC[C@]4(C)[C@H]3CC[C@@]21C		13.3	4.9
CCS(=O)(=O)Oc1ccc2c(c1)CC[C@@H]1[C@@H]2CC[C@@]2(C)[C@H]1CC[C@@]21CCC(C)(C)C(=O)O1		21	60.9
CC1(C)CC[C@@]2(CC[C@H]3[C@@H]4CCc5cc(C(=O)O)ccc5[C@H]4CC[C@@]32C)OC1=O		28.1	20.9
C[C@@]12CCC[C@H]1[C@@H]1CCc3cc(O)ccc3[C@H]1CC2		4.5	6
CCCCCCN(C=O)[C@H]1CC[C@H]2[C@@H]3CC[C@H]4N(C)C(=O)CC[C@]4(C)[C@H]3CC[C@]12C		94.1	100
C[C@]12CC[C@@H]3c4ccc(O)cc4CC[C@H]3[C@@H]1C[C@@H](CCBr)[C@@H]2O		5.8	4.5
CC(C)C(=O)N(c1ccc([N+](=O)[O-])c(C(F)(F)F)c1)[C@H]1CC[C@H]2[C@@H]3CC[C@H]4N(C)C(=O)CC[C@]4(C)[C@H]3CC[C@]12C		13.7	71.3
CCCCCN(C(=O)CCCC)[C@H]1CC[C@H]2[C@@H]3CC[C@H]4N(C)C(=O)CC[C@]4(C)[C@H]3CC[C@]12C		27.3	79.7
CC1CC(=O)O[C@]2(CC[C@H]3[C@@H]4CCc5cc(O)ccc5[C@H]4CC[C@@]32C)C1 (stereo partly specified)		14	22.9
C[C@]12CCC(=O)C[C@@H]1CC[C@@H]1[C@@H]2CC[C@@]2(C)[C@H]1CC[C@@]21CCCC(=O)O1		18.6	30.9
CCCCCCCN(C)C1CC[C@H]2[C@@H]3CC[C@H]4NC(=O)CC[C@]4(C)[C@H]3CC[C@]12C (stereo partly specified)	69		
C[C@]12CC[C@](O)(Cc3ccccc3)C[C@@H]1CC[C@@H]1[C@@H]2CC[C@]2(C)C(=O)CC[C@@H]12		19.3	22.2
C[C@]12CC[C@@H](O)C[C@@H]1CC[C@@H]1[C@@H]2CC[C@]2(C)[C@@H](O)CC[C@@H]12		1.1	8.4
CN1C(=O)CC[C@]2(C)[C@H]3CC[C@]4(C)[C@@H](Nc5ccc([N+](=O)[O-])cc5)CC[C@H]4[C@@H]3CC[C@@H]12		40.9	88
C#C[C@]1(O)CC[C@H]2[C@@H]3CCc4cc(O)ccc4[C@H]3CC[C@@]21C		8.3	3.4
CC(C)NC(=O)N(C1CC1)[C@H]1CC[C@H]2[C@@H]3CC[C@H]4N(C)C(=O)C=C[C@]4(C)[C@H]3CC[C@]12C		3.6	2.5
CC(=O)C1CC[C@@]2(CC[C@H]3[C@@H]4CCc5cc(O)ccc5[C@H]4CC[C@@]32C)OC1=O (stereo partly specified)		2.1	14.8
C[C@]12CC[C@@H]3c4ccc(S(N)(=O)=O)cc4CC[C@H]3[C@@H]1CCC2=O		4.2	6.1
CC1(C)CC[C@@]2(CC[C@H]3[C@@H]4CCc5cc(C(N)=O)ccc5[C@H]4CC[C@@]32C)OC1=O		11.6	27
C[C@@]12C=CC[C@H]1[C@@H]1CCc3cc(O)ccc3[C@H]1CC2		7.5	5.8
C[C@]12CC[C@@H](O)C[C@H]1CC[C@@H]1[C@@H]2CC[C@]2(C)[C@@H](O)CC[C@@H]12		2.9	6
C[C@]12CCC(=O)C=C1CC[C@@H]1[C@@H]2CC[C@@]2(C)[C@H]1CC[C@]2(O)C(=O)CO		9.8	0
CCCN(C=O)[C@H]1CC[C@H]2[C@@H]3CC[C@H]4N(C)C(=O)CC[C@]4(C)[C@H]3CC[C@]12C		21.7	56.3
C[C@]12CC[C@](O)(CCc3ccccc3)C[C@@H]1CC[C@@H]1[C@@H]2CC[C@]2(C)C(=O)CC[C@@H]12		0	17.4
CN1C(=O)CC[C@]2(C)[C@H]3CC[C@]4(C)[C@@H](N(C(=O)NC5CCCCC5)C5CC5)CC[C@H]4[C@@H]3CC[C@@H]12		8.4	54.7
CC(C)C(=O)Nc1ccc([N+](=O)[O-])c(C(F)(F)F)c1		18.6	10.8

SMILES	inhibition [1] [%]	inhibition [2] [%]	inhibition [3] [%]
COC(=O)c1ccc2c(c1)CC[C@@H]1[C@@H]2CC[C@@]2(C)[C@H]1CC[C@@]21CCC(C)(C)C(=O)O1		15.1	49
O=c1c(-c2ccc(O)cc2)coc2cc(O)cc(O)c12		0	0
C[C@]12CC[C@H]3C(=CCc4cc(O)ccc43)[C@@H]1CC[C@@H]2O		12.6	8.8
CCCCCCCN(C=O)[C@H]1CC[C@H]2[C@@H]3CC[C@H]4N(C)C(=O)CC[C@]4(C)[C@H]3CC[C@]12C	69	94	
CN1C(=O)CC[C@]2(C)[C@H]3CC[C@@]4(C)[C@@H](CC[C@@]4(O)C#CC(C)(C)I)[C@@H]3CC[C@@H]12		20.2	72
CN1C(=O)CC[C@]2(C)[C@H]3CC[C@]4(C)[C@@H](N(C=O)C5CC5)CC[C@H]4[C@@H]3CC[C@@H]12		17.6	41.2
CN1C(=O)CC[C@]2(C)[C@H]3CC[C@]4(C)[C@@H](NC(=O)C(C)(C)C)CC[C@H]4[C@@H]3CC[C@@H]12		13.5	55.9
CC(C)NC(=O)N(C1CC1)[C@H]1CC[C@H]2[C@@H]3CC[C@H]4N(C)C(=O)CC[C@]4(C)[C@H]3CC[C@]12C		16.5	37.3
CC(=O)S[C@@H]1CC2=CC(=O)CC[C@]2(C)[C@H]2CC[C@@]3(C)[C@@H](CC[C@@]34CCC(=O)O4)[C@H]12		7.2	7.5
CCC1(CC)CC[C@@]2(CC[C@H]3[C@@H]4CCc5cc(O)ccc5[C@H]4CC[C@@]32C)OC1=O		15.2	39.6
O=C(c1ccc(OCN2CCCCC2)cc1)c1c(-c2ccc(O)cc2)sc2cc(O)ccc12		0	0
COc1cc2c(cc1O)CC[C@@H]1[C@@H]2CC[C@]2(C)C(=O)CC[C@@H]12		18.4	13.4
COc1ccc(N(C(=O)C(C)C)[C@H]2CC[C@H]3[C@@H]4CC[C@H]5N(C)C(=O)CC[C@]5(C)[C@H]4CC[C@]23C)cc1		41.1	99.8
C[C@]12CC[C@@H]3c4ccc(O)cc4CC[C@H]3[C@@H]1CC[C@@H]2O		1.1	0
C[C@]12CCC(=O)N[C@@H]1CC[C@@H]1[C@@H]2CC[C@]2(C)[C@@H](N(C(=O)c3ccccc3)c3ccccc3)CC[C@@H]12		24	64.1
CN1C(=O)CC[C@]2(C)[C@H]3CC[C@]4(C)[C@@H](N(C(=O)c5ccccc5)c5ccccc5)CC[C@H]4[C@@H]3CC[C@@H]12		31.9	64.1
CCCCCCCN(C(=O)c1ccc(F)cc1)[C@H]1CC[C@H]2[C@@H]3CC[C@H]4N(C)C(=O)CC[C@]4(C)[C@H]3CC[C@]12C	69	84	
CCCCCCCN(C(=O)c1c(F)cccc1F)[C@H]1CC[C@H]2[C@@H]3CC[C@H]4N(C)C(=O)CC[C@]4(C)[C@H]3CC[C@]12C	69	84	
CCCNC(=O)N(C1CC1)[C@H]1CC[C@H]2[C@@H]3CC[C@H]4N(C)C(=O)C=C[C@]4(C)[C@H]3CC[C@]12C		7.8	8.5
CN1C(=O)C=C[C@]2(C)[C@H]3CC[C@]4(C)[C@@H](N(C(=O)NC5CCCCC5)C5CC5)CC[C@H]4[C@@H]3CC[C@@H]12		8.2	0.8
CC1CC[C@@]2(CC[C@H]3[C@@H]4CCc5cc(O)ccc5[C@H]4CC[C@@]32C)OC1=O (stereo partly specified)		14.4	32.1
O=c1cc(-c2ccccc2)oc2cc(O)cc(O)c12		6.8	5.1
C[C@]12CC[C@@H]3c4ccccc4CC[C@H]3[C@@H]1CC[C@@]21CCCC(=O)O1		6.1	4.7
CC1(C)CC[C@@]2(CC[C@H]3[C@@H]4CCc5cc(C(N)=S)ccc5[C@H]4CC[C@@]32C)OC1=O		18.5	60.9
CN(C(=O)NC1CCCCC1)[C@H]1CC[C@H]2[C@@H]3CC[C@H]4N(C)C(=O)CC[C@]4(C)[C@H]3CC[C@]12C		12.2	16.3
CN1C(=O)CC[C@]2(C)[C@H]3CC[C@]4(C)[C@@H](Nc5ccc([N+](=O)[O-])c(C(F)(F)F)c5)CC[C@H]4[C@@H]3CC[C@@H]12		66.1	100
CCCCN(C)C(=O)C[C@@H]1Cc2cc(O)ccc2[C@H]2CC[C@@]3(C)[C@@H](CC[C@@]34CCC(=O)O4)[C@H]12		17.1	15.5

Source: ChEMBL document CHEMBL1154295, “Potent and selective steroidal inhibitors of 17beta-hydroxysteroid dehydrogenase type 7, an enzyme that catalyzes the reduction of the key hormones estrone and dihydrotestosterone” (J Med Chem, 2009)
